The source of these data is ChEMBL document CHEMBL3351601, “2-(4-Chlorobenzyl)-6-arylimidazo[2,1-b][1,3,4]thiadiazoles: synthesis, cytotoxic activity and mechanism of action” (Eur J Med Chem, 2014).

Calls of active or inactive are those of the source. The rule behind the calls is not given here.

One data set relates to CCRF-CEM. Nature of the data set: Cytotoxicity against human CEM cells after 72 hrs by Coulter counting method. The format is cell-based. The method in brief:
(§1)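 (5–7.5) × 10⁴ tumour cells per well with test compound. Proliferation ran 48 h for L1210 and 72 h for CEM and HeLa, at 37 °C in humidified CO₂. Cells counted in a Coulter counter. IC50 taken as the concentration that inhibited cell proliferation by 50%.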

In data set [1] the test system is REH. Description: Induction of apoptosis in human REH cells assessed as viable cells at 1 uM after 48 hrs using propidium iodide/annexin-V by flow cytometry (reference value: 72.6 %). The format is functional. The following applies: read-out: Activity. Summed up:
(§2)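 REH cells given 1 μM compound for 48 h alongside DMSO controls. Harvested, washed in PBS, resuspended in binding buffer (10 mM HEPES pH 7.4, 144 mM NaCl, 25 mM CaCl₂).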
In general terms: A flow cytometer gives signals particle by particle.

For data set [2], the system named is REH. Nature of the data set: Induction of apoptosis in human REH cells assessed as ROS production at 1 uM after 60 mins using H2DCFDA by flow cytometry (reference value: 0.11%). The class given is functional.
In data set [3] the test system is REH. Nature of the data set: Cytotoxicity against human REH cells after 48 to 72 hrs. The format is functional, cell-based. Summed up: (§3)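 REH and K562 cells at 0.5 × 10⁵ cells/ml, given 0–10 μM compound, with a DMSO vehicle control. Read at 48 and 72 h by trypan blue dye exclusion (cells precultured 24 h before dosing) and by MTT. Three independent experiments, MTT in duplicate.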

The subject of data set [4] is HeLa. Description: Cytotoxicity against human HeLa cells after 72 hrs by Coulter counting method. The class given is functional, cell-based. Summed up: as §1
The test system of data set [5] is REH. Description: Induction of apoptosis in human REH cells assessed as late apoptotic cells at 1 uM after 48 hrs using propidium iodide/annexin-V by flow cytometry (reference value: 8.7 %). The format is functional. The method in brief: as §2
Data set [6] deals with REH. Description: Induction of apoptosis in human REH cells assessed as DNA fragmentation at 0.5 uM after 48 hrs by agarose gel electrophoresis. The format is functional, cell-based. Summed up: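 REH cells given 0, 0.1, 0.5, 1 and 5 μM for 48 h, DMSO vehicle control. Cells lysed in Triton X-100/proteinase K buffer at 55 °C for 5 h, then RNase (50 μg/ml) 1 h at 37 °C. DNA precipitated with sodium acetate/isopropanol and run on 2% agarose at 50 V for 3 h.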

For data set [7], the system named is REH. Nature of the data set: Induction of apoptosis in human REH cells assessed as ROS production at 1 uM after 15 mins using H2DCFDA by flow cytometry (reference value: 0.11%). The class given is functional.
Data set [8] has as its system REH. Nature of the data set: Induction of apoptosis in human REH cells assessed as early apoptotic cells at 1 uM after 48 hrs using propidium iodide/annexin-V by flow cytometry (reference value: 16.2 %). The format is functional. The method in brief: as §2
The nature of data set [9]: Ratio of melphalan IC50 to compound IC50 for human CEM cells after 48 to 72 hrs by Coulter counter cell counting. To be noted: CCRF-CEM (CEM) cells.
Data set [10] has as its system REH. Description: Induction of apoptosis in human REH cells assessed as loss of mitochodrial membrane potential at 0.5 to 1 uM after 48 hrs using JC-1 staining by flow cytometry. The class given is functional, cell-based. Summed up:
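REH cells exposed to 0.5 or 1 μM compound for 48 h, then incubated with 0.5 μM JC-1 for 20 min at 37 °C, washed and read by flow cytometry. Green-to-red fluorescence ratio reported. 2,4-DNP as positive control, DMSO-treated cells as controls. Two independent experiments.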

For data set [11], the system named is L1210. Description: Cytotoxicity against mouse L1210 cells after 48 hrs by Coulter counting method. The class given is functional, cell-based. To be noted: L1210, 48 h. The method in brief: as §1
Data set [12] relates to REH. Nature of the data set: Cytotoxicity against human REH cells at 0.5 uM after 48 hrs using ethidium bromide staining by live-dead assay relative to 293T cells. The format is functional. The method in brief:
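REH and 293T cells seeded at 1 × 10^5/ml, exposed to 0.5 μM compound for 48 h; DMSO vehicle control. Harvested cells stained with ethidium bromide (5 μg/ml), which enters membrane-compromised dead cells, and dead fraction quantified by flow cytometry. REH cultured in RPMI1640, 293T in DMEM, both with 10% FBS, penicillin/streptomycin, 37 °C, 5% CO2.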

The subject of data set [13] is REH. Nature of the data set: Induction of apoptosis in human REH cells assessed as ROS production at 1 uM after 5 mins using H2DCFDA by flow cytometry (reference value: 0.11%). The format is functional.
Data set [14] has as its system REH. Description: Cell cycle arrest in human REH cells assessed as accumulation at sub-G1 phase at 0.1 to 1 uM after 48 hrs using propidium iodide by flow cytometry. The class given is functional, cell-based. Summed up: (§4)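 REH cells (0.5 × 10⁵ cells/ml) precultured 24 h, then exposed to 0, 0.1, 0.5 or 1 μM compound for 48 h. Harvested, fixed in 70% chilled ethanol, stained with propidium iodide, analysed by flow cytometry, at least 10,000 cells per sample. Phase distribution from histograms, two independent experiments.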

Data set [15] concerns REH. Nature of the data set: Induction of apoptosis in human REH cells assessed as ROS production at 1 uM after 30 mins using H2DCFDA by flow cytometry (reference value: 0.11%). The class given is functional.
The test system of data set [16] is L1210. Nature of the data set: Ratio of melphalan IC50 to compound IC50 for mouse L1210 cells after 48 to 72 hrs by Coulter counter cell counting.
In data set [17] the test system is REH. Description: Effect on cell cycle progression in human REH cells at 0.1 to 1 uM after 48 hrs using propidium iodide by flow cytometry. The format is functional, cell-based. Summed up:
as §4

Data set [18] concerns REH. Nature of the data set: Induction of apoptosis in human REH cells assessed as necrotic cells at 1 uM after 48 hrs using propidium iodide/annexin-V by flow cytometry (reference value: 2.5 %). The format is functional. The method in brief: as §2
A further data set deals with K562. Description: Cytotoxicity against human K562 cells after 48 to 72 hrs. The class given is functional, cell-based. The method in brief:
as §3

Data set [19] relates to REH. Nature of the data set: Induction of apoptosis in human REH cells assessed as ROS production at 1 uM after 5 to 60 mins using H2DCFDA by flow cytometry (reference value: 0.11%). The class given is functional.
Data set [20] deals with HeLa. Description: Ratio of melphalan IC50 to compound IC50 for human HeLa cells after 48 to 72 hrs by Coulter counter cell counting.
Data set [21] concerns REH. Nature of the data set: Cell cycle arrest in human REH cells at 0.1 to 1 uM after 48 hrs using propidium iodide by flow cytometry. The format is functional, cell-based. Summed up:
as §4

Take `O=Cc1c(-c2cc3ccccc3oc2=O)nc2sc(Cc3ccc(Cl)cc3)nn12`: the IC50 in the data set on CCRF-CEM was 750 nM; in the data set on REH [3], 670 nM; in the data set on HeLa [4], 900 nM; with L1210 [11], 890 nM; in the data set with K562 it was 900 nM. Moreover, the viability at 1 µM in the data set with REH [1] came out at 54.8%. The Activity is given as 0.16% in the data set on REH [2]; 14.6% in the data set on REH [5]; 0.12% in the data set on REH [7]; 21.5% in the data set on REH [8]; 0.16% in the data set on REH [13]; 0.13% in the data set with REH [15]. For the same molecule, the values for the Activity in the data set on REH [18] and in the data set on REH [19] were 9.1% and 36.99%, respectively. Also, the result in the data set with REH [6], in the data set with REH [10] and with REH [14] was Active. The selectivity ratio in data set [9] worked out at 3. Besides, the “fold change (FC)” value with REH [12] is given as 6. Besides, the “Ratio IC50” value with L1210 [16] and with HeLa [20] was 3 throughout. Moreover, the result with REH [17] and with REH [21] was inactive.

A word on the IC50: it is the concentration at which inhibition is half-maximal. Low values mean greater potency in that assay, high ones weaker potency in that assay.
